# An excerpt weighted towards active compounds, which were near 1.8% of everything screened.
# HNF4A DNA FP – change in binding of human HNF4A to DNA, primary screen, biochemical, fluorescence polarization, FITC-DNA. activity change, % at 10 µM. AID 1224865, 2016. actives 0.3% (n = 360,000). 1 h; in the data active = activity change above about 30%, passing the limit was not always enough
# Target sequence (P41235 whole entry, looked up): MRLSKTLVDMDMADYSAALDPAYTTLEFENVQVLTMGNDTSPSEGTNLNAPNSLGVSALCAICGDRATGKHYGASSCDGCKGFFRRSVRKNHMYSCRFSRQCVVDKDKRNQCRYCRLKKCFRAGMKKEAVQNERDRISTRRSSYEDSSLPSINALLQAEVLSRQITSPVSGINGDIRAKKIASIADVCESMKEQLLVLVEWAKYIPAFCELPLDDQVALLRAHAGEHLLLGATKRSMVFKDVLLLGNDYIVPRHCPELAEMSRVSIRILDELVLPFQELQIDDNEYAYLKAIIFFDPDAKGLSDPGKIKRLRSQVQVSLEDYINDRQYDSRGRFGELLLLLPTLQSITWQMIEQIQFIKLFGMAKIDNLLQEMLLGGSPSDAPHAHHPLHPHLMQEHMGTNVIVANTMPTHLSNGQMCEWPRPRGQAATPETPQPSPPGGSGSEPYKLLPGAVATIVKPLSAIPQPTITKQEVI
# SENP1 inh – human SENP1 catalytic domain inhibitors, primary screen, biochemical, FRET, uHTS; recombinant SENP1 catalytic domain, CyPet-SUMO1-YPet FRET cleavage; inhibition, % at 10 µM; actives 0.21% (n = 360,000);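 active = inhibition at least 30% at 10 µM, raw YFP signal under a set limit, fluorescence ratio 0.5 to 1.5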;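 note: 0% = enzyme with DMSO and 100% = no enzyme wells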
#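 Test system: recombinant human SENP1 catalytic domain, His6-tagged / Medium: pH 8 Tris buffer with EDTA, NaCl, BME, BSA, NP40, catalase / Also added: SUMO1 FRET substrate flanked by Cypet and Ypet, 25 nM / Times: 50 min reaction at room temperature / Signal: FRET, CFP and YFP emission / Control set: no-enzyme low control and enzyme-plus-DMSO high control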
# TPT1 inh – Candida albicans TPT1 enzyme inhibitors, primary screen, biochemical, fluorescence polarization; inhibition, % at 5 µM; tRNA 2'-phosphotransferase TPT1 (Candida albicans SC5314); AID 1962, 2009; recombinant caTPT1, FP RNA substrate dephosphorylation; actives 0.81% (n = 300,000);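 active = inhibition above the mean of all tested compounds plus 3 SD, set per screening campaign, cut at about 24% in these data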;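 note: plate controls were DMSO alone for no effect and ferristatin control at 100 nM for full effect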
# SUMO HTRF inh – inhibitors of in vitro SUMOylation cascade, primary screen, biochemical, HTRF, uHTS; HTRF SUMOylation assay, SAE1/SAE2 + UBC9; inhibition, % at 35 µM; actives 0.36% (n = 290,000); SUMO-conjugating enzyme UBC9 (Homo sapiens), P63279; AID 2006, 2009; in the data active = inhibition above about 50%, passing the limit was not always enough
# Target sequence (P63279 whole entry, looked up): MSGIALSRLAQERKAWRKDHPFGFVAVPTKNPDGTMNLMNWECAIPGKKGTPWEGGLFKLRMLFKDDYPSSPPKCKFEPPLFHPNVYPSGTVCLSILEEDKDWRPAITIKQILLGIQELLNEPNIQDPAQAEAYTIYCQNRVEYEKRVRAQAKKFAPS
# Rpn11 inh – Rpn11 (PSMD14) deubiquitinase inhibitors, primary screen, biochemical, fluorescence polarization, uHTS; 26S proteasome non-ATPase regulatory subunit 14 (Homo sapiens), O00487; calls only at 20 µM; actives 0.59% (n = 360,000); human 26S proteasome, Ub4-pepOG fluorescence polarization; 20S core pre-blocked with epoxomicin;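 active = inhibition at 20 µM, scaled to each plate's controls, above about 33%, limit read from the data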
# CSN deneddyl inh – inhibitors of CSN-mediated cullin deneddylation, primary screen, biochemical, fluorescence polarization, uHTS | actives 0.38% (n = 360,000) | Purified CSN, SCF-Nedd8-OG deneddylation | COP9 signalosome complex subunit 5 (Homo sapiens), Q92905 | inhibition, % at 12.5 µM;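 active = pattern-corrected inhibition above about 35%, with an unprinted fluorescence ratio check between 0.5 and 1.5, limit read from the data, passing the limit was not always enough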;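 note: 0% = enzyme with substrate and 100% = substrate without enzyme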
#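 Material: purified human Csn5 enzyme expressed in HEK293T cells / Medium: Tris buffer pH 7.5, NaCl, DTT, Tween-20, trehalose, ovalbumin / Compound dosing: 12.5 µM single point / Schedule: 90 min incubation of compound, enzyme and substrate at room temperature / Signal: fluorescence polarization of the substrate / Control set: no-enzyme wells high, enzyme-with-substrate wells low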
# * hit, by the source's call; i = inactive; nt = no result given; + = active, no number.
SMILES,HNF4A DNA FP,SENP1 inh,TPT1 inh,SUMO HTRF inh,Rpn11 inh,CSN deneddyl inh
Cc1cc(=O)n(C2CCS(=O)(=O)C2)[nH]1 (stereo not given),-1,2,0,90*,i,3
Cc1cc(NC(=O)c2cccnc2)ccc1Br,1,-1,-2,-1,i,-3
Cc1cc(/C=N/NC(=O)C(O)(c2ccccc2)c2ccccc2)c(C)n1-c1ccc(C(=O)O)cc1,1,-12,3,6,i,5
CN(C)c1ccc(C=c2c3cc([N+](=O)[O-])ccc3n3c2cc(-c2ccccc2)[n+]3C)cc1,4,9,nt,nt,i,5
Oc1ccccc1N=Cc1c(O)ccc2ccccc12,106,-26,nt,51,nt,85
CCN(CC)c1ccc(NC(=O)Nc2ccc(C(C)=O)cc2)cc1,2,2,-4,-7,i,4
CC(=O)Oc1ccc2c(=O)c(Oc3ccccc3)c(C)oc2c1OC(C)=O,1,-1,1,-12,i,3
COc1cccc(C2CC(c3ccccc3)=NN2S(=O)(=O)c2ccc(C)cc2)c1OC (stereo not given),127,-51,4,-11,nt,76*
CCOC(=O)Cc1c(Cl)c2ccccc2[nH]c1=O,3,2,-3,15,i,-5
COc1ccc(C2CC(=O)c3cnc(NC(=O)c4ccccc4OC)nc3C2)c(OC)c1 (stereo not given),-1,-3,2,-24,i,-6
COCCn1cnnc1SCC(=O)Nc1sc2c(c1C#N)CCC2,-2,-16,nt,nt,i,9
C=CCN1C(=O)/C(=C\c2cccc(OC(=O)c3ccco3)c2)SC1=S,2,2,3,9,i,-3
Oc1ccc(/C=N/Nc2cc(N3CCCC3)nc(N3CCCC3)n2)cc1O,2,-29,2,63*,i,2
COC(=O)c1ccc(C)c(NC(=O)CCSc2ccccc2)c1,0,0,-4,15,i,4
O=C1NC[C@H](CC2CCCCC2)N(CCc2cccc3ccccc23)C1=O,13,-6,nt,nt,nt,60*
COc1ccc(CNCCCn2cnc3c(SC)ncnc32)cc1,-6,0,nt,nt,i,0
O=C(CC1Nc2cccc3cccc(c23)NC1=O)Nc1ccc(F)cc1 (stereo not given),0,-24,-1,68*,i,6
COc1ccc2c(C)c(C(=O)NCC(C)O)oc2c1OC (stereo not given),1,2,0,59*,i,-2
COc1cccc(/C=C2/NC(=O)N(CC(=O)Nc3ccc(C)cc3)C2=O)c1OCc1cccc(C(=O)O)c1,-6,5,-4,27,i,37*
CCCCNC(=O)C1(C)CCN1C(=O)c1ccc(F)c(C)c1 (stereo not given),0,2,nt,nt,i,-4
Cc1cccc(CN2CCN(C3CN(C4CCCC4)S(=O)(=O)C3)CC2)c1 (stereo not given),1,-1,nt,nt,i,2
Cc1cc(C)cc(C(=O)NC(CC(N)=O)c2ccc(NC3CCCCCCC3)c([N+](=O)[O-])c2)c1 (stereo not given),4,5,-2,-27,i,-6
Cc1ccc(CN2C(=O)C(CC(C)C)Nc3ncnc(N4CCCCC4)c32)cc1 (stereo not given),8,1,nt,nt,i,78*
CN(CC(=O)Nc1ccc(F)cc1)C(=O)c1cc(-c2ccco2)nc2ccccc12,-19,9,2,nt,i,53*
Cc1cc2nc(CN(C)Cc3c(C(=O)N(C)C)nc4ccc(Cl)cn34)[nH]c2cc1C,-3,-5,-5,7,i,-4
SMILES,HNF4A DNA FP,SENP1 inh,TPT1 inh,SUMO HTRF inh,Rpn11 inh,CSN deneddyl inh
Cc1cccn2c(=O)c3cc(C(=O)NC(C)C)c(=N)n(Cc4ccncc4)c3nc12,52*,11,-4,14,i,3
O=C(Nc1ccc(N2CCOCC2)cc1)C1CC(=O)N(c2ccc(Cl)cc2)C1 (stereo not given),1,0,0,3,i,0
COc1ccc(N=C2S/C(=C\c3ccc(OCC(=O)O)cc3)C(=O)N2CCc2c[nH]c3ccccc23)cc1,-74,1,nt,35,i,36*
O=C(O)c1cc(-c2ccc(/C=C3\NC(=O)N(c4ccccc4)C3=O)o2)ccc1Cl,-18,-39,-4,20,i,24
NC1(C#Cc2ccc3oc(=O)c(-n4cc(-c5ccsc5)nn4)cc3c2)CCCCC1,2,-1,nt,nt,+,11
N#Cc1c(NC(=O)c2ccccc2Cl)n(Cc2ccccc2)c2nc3ccccc3nc12,73*,-30,17,100*,+,74*
Cc1ccn2cc(-c3ccc4c(c3)NC(=O)CO4)nc2c1,8,2,2,8,i,54*
CCN1C(=O)/C(=C/C=C2\C=CN(CC)c3ccccc32)SC1=S,2,-16,2,12,i,4
O=C(O)c1cc(O)c2c(c1)[C@H]([C@H]1c3cc(C(=O)O)cc(O)c3C(=O)c3c(O[C@@H]4O[C@H](CO)[C@@H](O)[C@H](O)[C@H]4O)cccc31)c1cccc(OC3O[C@H](CO)[C@@H](O)[C@H](O)[C@H]3O)c1C2=O (stereo not given in full),-90,27,75*,nt,i,-1
CCC(C)NC(=O)C1c2cc(OC)c(OC)cc2C(=O)N(C)C1c1ccc(OC)cc1 (stereo not given),1,3,1,-3,i,3
N#CC(C#N)=C1c2cc(S(=O)(=O)NCCO)ccc2-c2ccc(S(=O)(=O)NCCO)cc21,-8,33*,-1,28,i,-2
CCCCCNC(=O)c1ccc2c(=O)[nH]c3c(C(=O)NCC4CCCO4)sc(=S)n3c2c1 (stereo not given),1,52*,10,-7,i,5
Cc1cc(C)c(C#N)c(N2CCCC(C(N)=O)C2)n1 (stereo not given),3,-10,-4,9,i,-1
COc1ccccc1C(=O)O/N=C(\c1ccccc1)c1ccncc1,1,3,0,2,i,3
COc1cc(C(=O)NCCCc2nc3ccccc3n2Cc2cc(C)ccc2C)cc(OC)c1OC,37*,-1,-7,-1,i,0
CCOc1ccc(N(C)C(=O)CCc2nnc3ccc(N4CCCCC4)nn23)cc1,0,2,0,9,i,1
CC(C)OC(=O)C(C(=O)C(F)(F)F)c1cc(NS(=O)(=O)c2ccc3ccccc3c2)c2ccccc2c1O (stereo not given),-3,4,-2,71*,i,3

# Compound activity (PubChem BioAssay)
